In ChEMBL document CHEMBL4513216, “Probing the Open Global Health Chemical Diversity Library for Multistage-Active Starting Points for Next-Generation Antimalarials” (ACS Infect Dis, 2020):

Assay: Toxicity liver stage against HepG2, at 10uM
Assay type: cell-based
Set-up: test concentration 10 uM, cell line HepG2-A16-CD81EGFP
Settings: human, HepG2-A16-CD81EGFP cells; read-out: INHIBITION
Procedure, shortened: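 Uninfected HepG2-A16-CD81EGFP cells, 3 × 10^3 per well, 1536-well, plated on prespotted compound at 10 μM final, parasite-free screening media added to match infected plates; puromycin 10 μM positive, DMSO 0.5% negative; run in parallel with 48 h PbLuc assay at 37 °C, 5% CO2; viability by CellTiter-Glo luminescence, normalized to controls.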

Structure (SMILES) | cytotoxicity at 10 µM [%]
Cc1ccccc1-n1cnc(Cl)c1C(=O)O | -4.11
CCCN(CC(F)(F)F)C(=O)c1cc(F)cc2[nH]cnc12 | 3.19
CC(CN(C)C(=O)c1cn(C)nc1-c1ccc(F)cc1F)C(=O)O (stereo not given) | 0.184
Cc1nncn1CCNC(=O)C(C)(C)c1cccc(Cl)c1 | 8.55
N#Cc1cccc(CS(=O)(=O)NCCC(O)c2ccccc2)c1 (stereo not given) | 0.692
COCCC(=O)N1C[C@H]2CCC[C@@]2(COC)C1 | 6.75
CC(C)N(C)Cc1nnc2n1CCCN(c1cnccn1)C2 | 0.0861
O=C(CC1CC1)N1C[C@H]2CCN[C@H]2C1 | 5.75
CN(C)C(=O)c1cnc2n1CCN(Cc1ccncc1)C2 | -69.4
CNC(=O)[C@@]12CCO[C@@H]1CCN(Cc1c(C)noc1C)C2 | -70.5
Cc1ccc(S(=O)(=O)NCC2COCc3c(C)nnn3C2)cc1F (stereo not given) | -4.55
COCCn1ccnc1CN1CCc2[nH]cnc2C1c1ccccn1 (stereo not given) | -3.3
CS(=O)(=O)N1CCC2(CC1)c1ccccc1[C@@H](N1CCSCC1)[C@@H]2O | -9.71
CC(C)C1CN(S(C)(=O)=O)CCCN1Cc1ccc(F)cc1 (stereo not given) | 1.81
CCCn1cc(S(=O)(=O)N[C@H]2CN(C(C)=O)C[C@@H]2C2CC2)cn1 | -1.48
Cc1nn(C)c(C)c1-c1ccnc(N2CCCN(CC(C)C)CC2)n1 | 5.78
Cc1ccnc(N2CCN(C[C@]3(O)CCCN4CCCC[C@@H]43)CC2)c1 | 3.78
Cc1cnc(C(=O)NCC2CCOc3ccccc3C2)cn1 (stereo not given) | 5.06
Cc1ocnc1C(=O)N(Cc1cccnc1)C[C@@H]1CCC(=O)N1 | 8.83
Cc1ccsc1C(=O)N1C[C@@H](C(=O)O)[C@H](C(C)C)C1 | 9.42
CN1CCN(Cc2ccc(-c3ccc(C(N)=O)cc3)nc2)CC1 | 5.58
CCO[C@H]1CN(C)C[C@@H]1NC(=O)c1cc(C)nc2c(C)cccc12 | 3.28
Cc1cc(C)n(C2CCN(C(=O)c3cn4ccsc4n3)C2)n1 (stereo not given) | 6.59
Cc1ccc(C(=O)N2CCC(=O)N(CC3CC3)C(C(C)C)C2)c(=O)[nH]1 (stereo not given) | -15
OC1CCN(C2CCN(c3ccc(Cn4ccnc4)cn3)CC2)CC1 | -2.05
Cc1cnccc1NCCNC(=O)C1CCCN(Cc2ccco2)C1 (stereo not given) | -7.67
CCCc1nc(C(=O)NCCCn2nnc3ccccc32)cs1 | -14
CC(CNc1nccc(C(C)C)n1)Oc1cccnc1 (stereo not given) | 4.34

Structure (SMILES) | cytotoxicity at 10 µM [%]
COc1ncccc1-c1ncccc1NC(=O)C(C)C | 3.78
NC(=O)c1cncc(Oc2cccc(CN3CCCC3)c2Cl)n1 | -3.47
Cc1cccnc1CN1CCN(C(=O)CCn2ccc(=O)[nH]c2=O)CC1 | 1.99
C[C@@H]1CN(C(=O)C2(Cn3cccn3)CC2)CC[C@@]1(O)C1CC1 | -2.6
CCc1ncc(C(=O)N2CC(Oc3ccccc3Cl)C2)cn1 | 45.7
CCc1ccc2occ(CC(=O)N3CCC4(CCCN(C)C4=O)C3)c2c1 (stereo not given) | -14.5
Cc1cccc(CN2CCCC(O)(CNCc3ncccc3C)C2=O)c1 (stereo not given) | -7.4
CN1CCC2(CC1)CN(C(=O)c1onc3ccccc13)CCCN2C | 8.31
CCc1nccn1-c1cncc(C2CCCN2Cc2cccnc2)n1 (stereo not given) | 5.82
CC(C)c1ncc2c(n1)CN(Cc1nnc(Cc3ccccc3)o1)CC2 | -12.6
CC(C)(C)n1cc(C(=O)N2CCN(Cc3ccncc3)CC2)cn1 | -12.8
Cc1csc(N2CCN(C(=O)C3(C#N)CCCCC3)CC2)n1 | -8.45
CCc1ncc2c(n1)CN(CC(=O)Nc1nnc(C)s1)CC2 | 2.94
Cc1noc(C)c1C(=O)NCc1ccc(N2CCOC(C)C2)nc1 (stereo not given) | -3.46
Cc1cc(CN(C)C(=O)c2ccnc(N(C)C)c2)no1 | 5.46
Cc1nc(C)n(CC2CCCN2Cc2nc3ccccc3n2C)n1 (stereo not given) | -2.21
Cc1cnn(CC2CN(CC(=O)NCc3ccccn3)CCO2)c1 (stereo not given) | -5.8
COc1cccc2c(C)c(C(=O)N3CCNCC3C(N)=O)[nH]c12 (stereo not given) | 1.67
c1coc(CN2C[C@@H]3CN(Cc4ccoc4)CCO[C@@H]3C2)c1 | -3.87
Cn1cccc1CN1CCC2(CC1)CC(Oc1cccnc1)C2 | 13.4
c1cn(-c2cnc(C3CCCNC3)cn2)cn1 (stereo not given) | -25.2
Cc1cc2c(=O)n3c(nc2s1)CCN(Cc1cnn(C)c1C)CC3 | 3.06
Cc1cc(CN2CC[C@H]3C(=O)N(c4ccsc4)CCO[C@H]3C2)no1 | -69.2
O=C(c1ccco1)N1CC[C@@H](N2CCOCC2)[C@@H]1Cc1ccncc1 | -78.2
Cc1cc(C(=O)N2CCO[C@H]3[C@H](OCCN(C)C)CC[C@@H]32)c(C)[nH]1 | 7.07
COc1cccc(CCN2C[C@H]3CCNCC[C@H]3S2(=O)=O)c1 | -8.35
NCC1CCC(C(NC(=O)c2ccccn2)c2ccccn2)CC1 (stereo not given) | 2
